Test results published in ChEMBL document CHEMBL2434898, “New β-phospholactam as a carbapenem transition state analog: Synthesis of a broad-spectrum inhibitor of metallo-β-lactamases” (Bioorg Med Chem Lett, 2013).
Active and inactive are the calls of the source. No cut-off for these calls is given here.

Columns and labels:
[1] = Inhibition of Metallo-beta-lactamase L1 (unknown origin) assessed as inhibition of nitrocefin hydrolysis at 100 uM by spectrophotometry
How it was run: (§1)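 Purified metallo-β-lactamases (subclass B1: IMP-1, CcrA, Bla2, NDM-1; B3: L1) were mixed with inhibitor dissolved in DMSO with no pre-incubation before the hydrolysis assay. Activity is reported as percent inhibition.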

[2] = Inhibition of Metallo-beta-lactamase Bla2 (unknown origin) assessed as inhibition of nitrocefin hydrolysis at 100 uM by spectrophotometry; how it was run: as §1
[3] = Inhibition of Metallo-beta-lactamase IMP-1 (unknown origin) assessed as inhibition of nitrocefin hydrolysis at 100 uM by spectrophotometry; how it was run: as §1
[4] = Activation of metallo-beta-lactamase NDM1 (unknown origin) assessed as hydrolysis of nitrocefin at 100 uM by spectrophotometry; how it was run: as §1
[5] = Activation of metallo-beta-lactamase CcrA (unknown origin) assessed as hydrolysis of nitrocefin at 100 uM by spectrophotometry; how it was run: as §1
[6] = Inhibition of Metallo-beta-lactamase Bla2 (unknown origin) assessed as inhibition of nitrocefin hydrolysis preincubated at 100 uM before substrate addition by spectrophotometry; conditions: TDE = time-dependent effect
[7] = Inhibition of Metallo-beta-lactamase NDM1 (unknown origin) assessed as inhibition of nitrocefin hydrolysis preincubated at 100 uM before substrate addition by spectrophotometry; conditions: TDE = time-dependent effect
[8] = Inhibition of Metallo-beta-lactamase CcrA (unknown origin) assessed as inhibition of nitrocefin hydrolysis preincubated at 100 uM before substrate addition by spectrophotometry; conditions: TDE = time-dependent effect
[9] = Inhibition of Metallo-beta-lactamase IMP-1 (unknown origin) assessed as inhibition of nitrocefin hydrolysis preincubated at 100 uM before substrate addition by spectrophotometry; conditions: TDE = time-dependent effect
[10] = Inhibition of Metallo-beta-lactamase Bla2 (unknown origin) assessed as inhibition of nitrocefin hydrolysis preincubated at 100 uM for 30 mins before substrate addition by spectrophotometry
How it was run: (§2)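 Each enzyme (IMP-1, CcrA, Bla2, NDM-1 of subclass B1; L1 of B3) was pre-incubated with inhibitor in DMSO for 30 min, then substrate hydrolysis was measured. Results are given as percent inhibition.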

[11] = Inhibition of Metallo-beta-lactamase NDM1 (unknown origin) assessed as inhibition of nitrocefin hydrolysis preincubated at 100 uM for 30 mins before substrate addition by spectrophotometry; how it was run: as §2
[12] = Inhibition of Metallo-beta-lactamase CcrA (unknown origin) assessed as inhibition of nitrocefin hydrolysis preincubated at 100 uM for 30 mins before substrate addition by spectrophotometry; how it was run: as §2
[13] = Inhibition of Metallo-beta-lactamase IMP-1 (unknown origin) assessed as inhibition of nitrocefin hydrolysis preincubated at 100 uM for 30 mins before substrate addition by spectrophotometry; how it was run: as §2
[14] = Inhibition of metallo-beta-lactamase L1 (unknown origin) assessed as inhibition of nitrocefin hydrolysis preincubated at 100 before substrate addition by spectrophotometry; conditions: TDE = time-dependent effect
[15] = Inhibition of metallo-beta-lactamase L1 (unknown origin) assessed as inhibition of nitrocefin hydrolysis preincubated at 100 uM for 30 mins before substrate addition by spectrophotometry; how it was run: as §2

CC(=O)OC1C2CCC(C(=O)O)N2P1(=O)O (stereo not given)
inhibition [1]: 37% | inhibition [2]: 22% | inhibition [3]: 48% | Activity [4]: Active | Activity [5]: Active | inhibition [6]: tde | inhibition [7]: tde | inhibition [8]: tde | inhibition [9]: tde | inhibition [10]: 94% | inhibition [11]: 53% | inhibition [12]: 69% | inhibition [13]: 70% | inhibition [14]: tde | inhibition [15]: 70%
